Xi reactivation: activators of inactive X chromosome reactivation, primary screen, imaging, XiGFP fibroblasts, GFP high-content imaging, set 2 | XiGFP mouse fibroblasts, % GFP-positive cells imaging, 3 d; cells co-treated with 5-aza-dC sensitizer; scaled so ellipticine positive control = 100% | activation, % at 7.58 µM | actives 0.055% (n = 360,000) | AID 743238, 2013;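 active means mean normalized replicate activation at least 10% and every replicate at or above 10%; inconclusive means only one of the two criteria met; inactive means mean below 10% and not all replicates reach 10%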
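System: 68-5-11 XiGFP fibroblast line; Timing: 3 days compound exposure; Compound dosing: one concentration, pinned; Benchmarks: positive control ellipticine, 6 µM final; Buffer or medium: DMEM containing 5-aza-dC.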
SR-BI DiI-HDL act: activators of SR-BI mediated DiI-HDL uptake, primary screen, ldlA[mSR-BI] CHO cells, DiI fluorescence. activation, % at 12.5 µM. 3 h; 100 = double the neutral-control signal. actives 0.096% (n = 320,000);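 active means mean replicate activation of at least 60% and every replicate at or above 60%; inconclusive means mean or all-replicate condition met, but not both; inactive means mean below 60% and not all replicates reaching 60%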
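system = CHO ldlA[mSR-BI] cells, LDL receptor-null, SR-BI overexpressing | medium = Ham's F12 with 0.5% BSA, HEPES 25 mM, pH 7.4 | probe or stimulus = DiI-HDL 10 µg/mL | compound dosing = single-point compound dose | incubation = compound exposure 3 h, 37 °C | technique = DiI fluorescence, bottom read | read-out = cell-associated DiI fluorescence as measure of HDL uptake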
sPLA2-III inh: human group III sPLA2 inhibitors, primary screen, biochemical, QFRET, BODIPY PC-A2 liposome substrate. Group 3 secretory phospholipase A2 (Homo sapiens), Q9NZ20. QFRET BODIPY PC-A2 liposome hydrolysis, fluorescence. inhibition, % at 12.2 µM. actives 0.56% (n = 370,000). AID 743126, 2013;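 active means inhibition above mean plus 3 SD of compounds lying within the high and low control bounds, cut at about 19% in these data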
Target sequence (Q9NZ20 whole entry, looked up): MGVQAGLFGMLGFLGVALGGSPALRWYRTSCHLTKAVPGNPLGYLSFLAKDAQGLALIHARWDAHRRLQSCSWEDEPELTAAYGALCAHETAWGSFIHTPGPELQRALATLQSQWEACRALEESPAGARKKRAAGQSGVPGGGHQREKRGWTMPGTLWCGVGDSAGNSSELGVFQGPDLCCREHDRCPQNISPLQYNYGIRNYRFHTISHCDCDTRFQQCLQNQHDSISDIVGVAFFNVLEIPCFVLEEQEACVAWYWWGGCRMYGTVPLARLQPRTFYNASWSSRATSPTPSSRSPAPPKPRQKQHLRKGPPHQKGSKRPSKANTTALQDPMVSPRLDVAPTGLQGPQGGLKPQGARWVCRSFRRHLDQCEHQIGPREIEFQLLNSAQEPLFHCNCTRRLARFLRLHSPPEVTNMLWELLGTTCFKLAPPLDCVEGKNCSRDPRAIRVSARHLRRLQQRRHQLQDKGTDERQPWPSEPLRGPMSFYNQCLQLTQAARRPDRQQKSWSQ
SR-BI DiI inh: inhibitors of SR-BI mediated HDL lipid uptake, primary screen, ldlA[mSR-BI] cells, fluorescence, single point. ldlA[mSR-BI] CHO cells, DiI-HDL uptake fluorescence, 3 h. inhibition, % at 12.5 µM. actives 0.96% (n = 320,000). AID 488896, 2010;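 active means mean replicate inhibition of at least 70% and a set share of replicates each scoring 70 or more; inconclusive means meets just one of the two criteria; inactive means fails both criteria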
ARNT-TACC3 inh: disruptors of ARNT/TACC3 protein interaction, primary screen, biochemical, AlphaScreen, single concentration | AlphaScreen His-ARNT PAS-B/GST-TACC3 binding, luminescence; TACC3 fragment carries E629A point mutation | actives 0.66% (n = 390,000) | AID 623870, 2012 | Transforming acidic coiled-coil-containing protein 3 (Homo sapiens), Q9Y6A5 | inhibition, % at 9.99 µM;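 active means mean inhibition of replicates at least 50% and at least half of replicates each reaching 50%; inconclusive means half or more replicates reach 50% but mean below 50%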
NSD2 inh: NSD2 histone methyltransferase inhibitors, primary screen, biochemical, AlphaScreen, single concentration, set 2; inhibition, % at 12.5 µM; AID 743445, 2014; Histone-lysine N-methyltransferase NSD2 (Homo sapiens), O96028; actives 0.54% (n = 310,000); NSD2 peptide methylation, 120 min; in the data active means inhibition above about 50%
Numbers stand for hits; 0 = inactive; ? = inconclusive; - = no result shown. Only some compounds are listed: those with a hit (about 2% of all), similar ones and a draw of the others.

SMILES	Xi reactivation	SR-BI DiI-HDL act	sPLA2-III inh	SR-BI DiI inh	ARNT-TACC3 inh	NSD2 inh
O=C1C(=O)c2ccc(-c3ccccc3)cc2-c2ccccc21	-	0	0	92.5	0	0
Cc1c(CN(C)Cc2cn(C)nc2-c2ccccc2F)[nH]c2ccccc12	0	-	0	-	0	0
CC(C)(C)OC(=O)N(Cc1ccccc1)Cc1cccc(OCc2cccc(NC(=O)c3ccccc3)c2)c1	0	0	0	73	0	-
O=C(c1noc2c1CCCC2)N1CCCC(N2CCN(c3ccccc3F)CC2)C1 (centres undefined)	-	0	-	73	0	0
C[C@@H]1CN([C@H](C)CO)C(=O)c2cccc(NC(=O)c3ccncc3)c2O[C@H]1CN(C)Cc1ccc(C(=O)Nc2ccccc2N)cc1	0	-	-	-	0	-
CCCCCC(=O)Nc1nc(C)c(-c2csc(Nc3ccc(Cl)cc3)n2)s1	0	0	0	96	0	-
COc1cc(C2CC(=O)NC(SCC(=O)Nc3ccccc3C)=C2C#N)ccc1O (centres undefined)	-	0	0	0	68	0
CCOC(=O)[C@]12CCCC=C1N(Cc1ccc(Cl)cc1Cl)C(=O)[C@H](CC(=O)NCc1ccccc1)C2	0	-	0	-	-	-
COCCN(C(=O)c1ccc2c(c1)C(=O)N(c1ccccc1Cl)C2=O)c1c(N)n(CC(C)C)c(=O)[nH]c1=O	142	0	0	0	0	0
Cc1ccc(S(=O)(=O)N(CC(=O)NCc2ccncc2)Cc2ccc(F)cc2)cc1	0	0	0	0	0	0
C[C@H]1CN([C@@H](C)CO)C(=O)Cc2cc(NC(=O)CCCN(C)C)ccc2O[C@H]1CN(C)CC1CCCCC1	0	-	-	-	0	-
COC(=O)[C@@H]1C[C@]2(OC(=O)c3ccccc3)C=CC(=O)C[C@@H]2N1C(=O)OCc1ccccc1	0	0	0	0	0	-
N#C[C@H]1[C@@H](c2ccccc2C2=CCCC2)[C@H](CO)N1C(=O)C1CCC1	0	-	-	-	-	-
CCOC(=O)c1sc(NC(=O)CNCc2ccccn2)c(C(=O)OCC)c1C	0	-	0	-	48	0
Cc1ccc(-c2c(C(=O)N/N=C/c3ccc(OC(C)C)cc3)nnn2-c2nonc2N)cc1	0	0	0	78	0	0
O=C(Nc1cccc(-c2csc(Nc3ccc(Cl)cc3)n2)c1)c1ccccc1	0	0	0	98	0	-
CCOc1cc(C(=O)Nc2cc(F)ccc2C)ccc1OCC(=O)N1CCOCC1	0	0	0	0	0	0
CS(=O)(=O)c1nc(-c2ccc(Br)cc2)cs1	-	-	0	-	-	-
O=C(N/N=C\c1c(O)ccc2ccccc12)c1ccc(O)cc1	0	0	0	94	0	0
CNC(=S)N/N=C/c1cn(CCOc2ccc(OC)cc2)c2ccccc12	0	0	0	78	0	0
CC1CCCN(C2=C(NS(=O)(=O)c3ccc(Cl)cc3)C(=O)c3ccccc3C2=O)C1 (centres undefined)	0	0	0	0	-	0
C[C@@H]1CN([C@H](C)CO)C(=O)c2cccc(NC(=O)c3nc4ccccc4s3)c2O[C@@H]1CN(C)CC1CC1	0	-	-	-	0	-
Cc1cc(SCC(=O)N/N=C/c2ccc(C(=O)O)cc2)nc2ccccc12	0	0	0	0	0	0
Cc1[nH]n(-c2ccccc2)c(=O)c1C(=O)Nc1ccccc1	0	0	0	0	0	0
COc1ccccc1NC(=O)c1cc(-c2cc(OC)c(OC)c(OC)c2)nc2ccccc12	0	0	0	0	0	0
SMILES	Xi reactivation	SR-BI DiI-HDL act	sPLA2-III inh	SR-BI DiI inh	ARNT-TACC3 inh	NSD2 inh
COC(=O)C(C)Sc1ncnc2c1c(-c1ccccc1)cn2-c1ccc(OC)cc1 (centres undefined)	0	0	0	0	49	0
O=C(COC(=O)c1ccccn1)c1cccc(Br)c1	0	0	0	0	50	0
COc1ccc(C(=O)NCC(=O)OCC(=O)c2c[nH]c3ccccc23)cc1	0	-	0	-	-	0
COc1ccc(-c2c(-c3cc(OC)cc(OC)c3)n(C)c3ccc(-c4ccc(N(C)C)nc4)cc23)cc1	0	0	0	83.1	0	-
Cc1ccccc1NC(=O)/C(C#N)=C\c1cccnc1	-	0	0	0	0	0
CC(=O)N1CCC(=NNc2ncc(C(F)(F)F)cc2Cl)CC1	0	0	0	0	48	0
COc1ccccc1C(C)Nc1ccc(S(=O)(=O)N2CCN(C)CC2)cc1[N+](=O)[O-] (centres undefined)	0	0	0	0	65	0
COc1ccc(-c2c(-c3ccc(OC)nc3)c3ccccc3n2C)cc1	0	0	0	77.5	0	-
COc1cc(OC)c(NC(=O)CCCNC(=O)Cn2cnc3sc(C)c(C)c3c2=O)cc1Cl	0	0	0	81	0	0
O=C(N/N=C\c1ccccc1OCc1ccccc1)c1ccco1	0	0	0	0	-	0
COc1ccccc1-n1c(SCC(=O)NCc2ccc3c(c2)OCO3)nc2cc([N+](=O)[O-])ccc21	0	0	0	0	0	0
C[C@@H]1CN([C@H](C)CO)C(=O)CCCn2cc(nn2)CO[C@H]1CN(C)C(=O)Nc1ccc(C(C)(C)C)cc1	0	-	0	-	0	-
Cc1cc(C)c2c(c1)[C@@H]1C=CC[C@@H]1[C@H](c1ccc(S(=O)(=O)N3CCOCC3)cc1)N2	0	0	0	0	0	-
COc1ccc(/C=C/c2c(-c3ccccc3OC)sc3ccccc23)cc1OC	0	0	0	0	0	-
COc1cccc(OCC(=O)Nc2cc(Cl)ccc2Oc2ccccc2)c1	0	0	0	87	0	0
Cc1ccc(S(=O)(=O)N(Cc2cccc(C)c2)C(=O)N2CCN(C)CC2)cc1	0	0	0	0	0	0
COc1ccccc1CCNC(=O)c1cccc(NC(=O)CC2SC(N3CCCCC3)=NC2=O)c1 (centres undefined)	0	0	0	80	0	0
Cc1cccc(NC(=O)Cn2c(/C=C/c3ccccc3)nc3ccccc32)c1	0	0	0	0	48	0
COc1cccc(/C=N/NC(=O)c2[nH]c(C)c(C(=O)N/N=C/c3cccc(OC)c3O)c2C)c1O	-	0	0	125	0	-
O=C(NC(=S)Nc1ccc(O)cc1)c1cncc(Br)c1	0	0	22	0	0	0
COc1ccc(N(C)S(=O)(=O)c2ccc(C)cc2)c([N+](=O)[O-])c1	0	0	0	0	0	0
O=C1CSC(=S)N1N=Cc1ccccc1O	0	0	0	0	65	0
COc1cc(OC)c(C(=O)OCC(=O)Nc2nnc(-c3ccccc3)o2)cc1OC	0	0	0	0	85	0
CN(C)S(=O)(=O)c1ccc2c(c1)/C(=C/c1cc3c([nH]1)CCCC3)C(=O)N2	113	0	0	0	0	-

Screens (PubChem BioAssay)
